Screening data (PubChem BioAssay)
In the library only some 2.5% were active in any assay of this set; here they are far more common.
MEKK3 PB1 HTS = MEKK3-MEK5 PB1 interaction, increase or decrease; Q99759; 1.4% of 290,000 active; binding response (% of control), % at 10 µM; bead-based flow cytometry, Alexa488-MEK5 binding to MEKK3; actives lie on both sides; 0 = blocked by unlabeled MEK5, 100 = vehicle;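 active means binding response more than 3 SD above or below the average of its plate-row segment, actives on both sides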;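 further: Alexa488 bead fluorescence after subtracting the streptavidin-only scavenger bead signal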
MEKK2 mut-MEK5 = signal of MEK5 binding to mutant human MEKK2 PB1 domain; percent response, % at 10 µM; bead flow cytometry, Alexa488-MEK5 binding to MEKK2 mutant; 0.35% of 290,000 active; in the data active means percent response above about 24%, passing the limit was not always enough
Efflux pump inh = blocks antifungal efflux pumps in multiplex yeast assay. S. cerevisiae Candida pump triplex, Nile Red efflux. inhibition, % at 10 µM. AID 485275. 0.44% of 330,000 active;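 active means plate passing quality check with inhibition over a set limit, or well fluorescence over plate mean plus 4 SD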;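 further: Nile Red retained in pooled yeast measured as flow cytometry median fluorescence; higher means more Nile Red kept so more efflux inhibition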
MEKK2wt PB1 HTS = raises or lowers MEK5 binding to wildtype human MEKK2 PB1 domain. Q9Y2U5. bead flow cytometry, Alexa488-MEK5 binding to MEKK2 WT; actives lie on both sides. binding response (% of control), % at 10 µM. 1.1% of 290,000 active. AID 1531; in the data active means binding response below about 67% or above about 130%
ABCG2 block = inhibitors of human ABCG2 transporter, ABCB1 counter-screen. 0.1% of 190,000 active. inhibition, % at 6.6 µM. Q9UNQ0. IgMXP3 cells, JC-1 efflux, flow cytometry;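 active means inhibition above 80%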
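Test system: IgMXP3 (ABCG2) plus far-red-tagged CCRF-Adr (ABCB1) cells / Amount: 3 million cells/mL in well / Reagent: JC-1 transporter substrate / Timing: 10 min compound exposure, 25 °C / Signal: flow cytometry, 530 nm JC-1 signal / Read-out: percent efflux inhibition, scaled nicardipine 100% to DMSO 0% / Benchmarks: nicardipine as high control, DMSO as low control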
ABCB1 block = human ABCB1 inhibition, ABCG2 as counter-screen; P08183; CCRF-Adr cells, JC-1 efflux, flow cytometry; inhibition, % at 6.6 µM; 0.067% of 190,000 active; AID 1326; in the data active means inhibition above about 40%;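 further: higher value means more JC-1 retained so stronger ABCB1 efflux block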
Target sequence (P08183 whole entry, looked up): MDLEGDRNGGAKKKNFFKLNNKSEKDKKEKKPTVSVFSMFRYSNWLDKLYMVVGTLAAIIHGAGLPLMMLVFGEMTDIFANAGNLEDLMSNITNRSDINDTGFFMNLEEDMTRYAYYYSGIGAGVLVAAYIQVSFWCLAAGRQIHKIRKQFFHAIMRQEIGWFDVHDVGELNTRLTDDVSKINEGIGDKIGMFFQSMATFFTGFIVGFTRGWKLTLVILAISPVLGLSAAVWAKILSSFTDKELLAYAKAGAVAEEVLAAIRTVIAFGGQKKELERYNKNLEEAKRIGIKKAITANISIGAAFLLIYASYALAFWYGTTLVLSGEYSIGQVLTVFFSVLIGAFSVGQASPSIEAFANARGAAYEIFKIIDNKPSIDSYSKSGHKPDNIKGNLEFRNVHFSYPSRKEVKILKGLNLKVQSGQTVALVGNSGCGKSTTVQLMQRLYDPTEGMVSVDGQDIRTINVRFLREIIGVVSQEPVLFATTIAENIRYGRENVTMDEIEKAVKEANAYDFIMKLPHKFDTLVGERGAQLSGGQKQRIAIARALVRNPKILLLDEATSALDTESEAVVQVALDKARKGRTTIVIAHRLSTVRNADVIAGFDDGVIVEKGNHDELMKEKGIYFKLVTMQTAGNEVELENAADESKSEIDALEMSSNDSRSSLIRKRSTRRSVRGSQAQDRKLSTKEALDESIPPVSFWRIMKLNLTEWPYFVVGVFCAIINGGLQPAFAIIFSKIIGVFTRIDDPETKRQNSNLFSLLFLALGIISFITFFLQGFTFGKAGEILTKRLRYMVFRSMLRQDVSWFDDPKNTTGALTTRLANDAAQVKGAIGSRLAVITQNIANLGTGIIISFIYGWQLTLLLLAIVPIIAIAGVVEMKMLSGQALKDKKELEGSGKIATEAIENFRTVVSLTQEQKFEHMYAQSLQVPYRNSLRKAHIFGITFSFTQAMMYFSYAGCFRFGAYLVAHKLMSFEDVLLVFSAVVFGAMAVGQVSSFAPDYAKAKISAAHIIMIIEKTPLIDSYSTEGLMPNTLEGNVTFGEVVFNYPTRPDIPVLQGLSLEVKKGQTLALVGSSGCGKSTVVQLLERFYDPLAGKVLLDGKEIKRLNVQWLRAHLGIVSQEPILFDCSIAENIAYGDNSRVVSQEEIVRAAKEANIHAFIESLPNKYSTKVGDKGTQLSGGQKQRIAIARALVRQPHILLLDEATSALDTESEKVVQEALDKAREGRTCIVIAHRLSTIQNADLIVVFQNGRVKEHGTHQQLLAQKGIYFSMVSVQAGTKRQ
MEKK2wt confirm = raises or lowers MEK5 binding to wildtype human MEKK2, retest; 2.4% of 5,900 active; binding response (% of control), % at 10 µM; shares compounds with MEKK3 PB1 HTS; bead flow cytometry, Alexa488-MEK5 binding to MEKK2 WT; actives lie on both sides; in the data active means binding response below about 16% or above about 210%; inactive means in between
MEKK2mut-MEK5 = signal of MEK5 binding to mutant human MEKK2, retest; AID 1893; percent response, % at 10 µM; shares compounds with MEKK3 PB1 HTS; 2% of 5,900 active; bead flow cytometry, Alexa488-MEK5 binding to MEKK2 mutant; in the data active means percent response mostly above about 71%, no sharp cut-off; inactive means mostly below about 38%;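 further: higher means compound restores mutant binding toward wildtype level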
MEKK3 confirm = MEKK3-MEK5 PB1 inhibition, single concentration confirmation; 1.8% of 5,900 active; bead flow cytometry, Alexa488-MEK5 binding to MEKK3; hits give low values; AID 1894; binding response (% of control), % at 10 µM; shares compounds with MEKK3 PB1 HTS;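 active means binding response below 72% of control, or above a set upper limit, though filed actives all read lower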
A number is an active result; [ ] = remark or other dose.

What do the screens show for `COc1ccccc1NS(=O)(=O)c1ccc(C(N)=O)cc1`?
MEKK3 PB1 HTS: 28[inhibitor]; MEKK2 mut-MEK5: inactive; Efflux pump inh: inactive; MEKK2wt PB1 HTS: 35[inhibitor]; ABCG2 block: inactive; ABCB1 block: inactive; MEKK2wt confirm: inactive; MEKK2mut-MEK5: inactive; MEKK3 confirm: inactive

How did CCC(OC(=O)C1=Cc2ccccc2OC1)C(=O)NC1CCCC1 (centres undefined) do in these assays?
MEKK3 PB1 HTS: 126.0; MEKK2 mut-MEK5: inactive; Efflux pump inh: inactive; MEKK2wt PB1 HTS: inactive; ABCG2 block: inactive; ABCB1 block: inactive; MEKK2wt confirm: inactive; MEKK2mut-MEK5: inactive; MEKK3 confirm: inactive

How did COc1ccccc1OCCSc1nc2ccccc2c(=O)[nH]1 do in these assays?
MEKK3 PB1 HTS: inactive; MEKK2 mut-MEK5: inactive; Efflux pump inh: inactive; MEKK2wt PB1 HTS: inactive; ABCG2 block: inactive; ABCB1 block: inactive

What do the screens show for `COc1ccc(S(=O)(=O)N2CCOCC2)cc1NC(=O)CSc1nnc(C2CC2)n1C`?
Efflux pump inh: inactive

Results for N#CC1(NC(=O)COC(=O)c2ccccc2SCC(=O)N2CCCC2)CCCCC1 ?
MEKK3 PB1 HTS: inactive; MEKK2 mut-MEK5: inactive; Efflux pump inh: inactive; MEKK2wt PB1 HTS: inactive

What do the screens show for `Cc1onc(-c2ccccc2Cl)c1C(=O)NC(=S)NCC(=O)c1ccccc1`?
MEKK3 PB1 HTS: inactive; MEKK2 mut-MEK5: inactive; Efflux pump inh: inactive; MEKK2wt PB1 HTS: inactive; ABCG2 block: inactive; ABCB1 block: inactive

How did Cc1cccc2cc(/C=N/Nc3ccc(C(=O)O)cc3)c(Cl)nc12 do in these assays?
MEKK3 PB1 HTS: 66[inhibitor]; MEKK2 mut-MEK5: inactive; Efflux pump inh: inactive; MEKK2wt PB1 HTS: inactive; MEKK2wt confirm: inactive; MEKK2mut-MEK5: inactive; MEKK3 confirm: inactive

Results for O=C(NCc1nc2ccccc2[nH]1)C1=C[C@H](C2CC2)C[C@H](OCCCCO)O1 ?
MEKK3 PB1 HTS: 79[inhibitor]; MEKK2 mut-MEK5: inactive; Efflux pump inh: inactive; MEKK2wt PB1 HTS: inactive; ABCG2 block: inactive; ABCB1 block: inactive; MEKK2wt confirm: inactive; MEKK2mut-MEK5: inactive; MEKK3 confirm: inactive

What do the screens show for `CCN(CC)CCNC(=O)c1ccc(NC(=O)C2CCN(c3ncnc4sc(C)c(C)c34)CC2)cc1`?
MEKK3 PB1 HTS: inactive; MEKK2 mut-MEK5: inactive; Efflux pump inh: inactive; MEKK2wt PB1 HTS: 147.0; MEKK2wt confirm: -5.0[inhibitor]; MEKK2mut-MEK5: inactive; MEKK3 confirm: inactive

Results for Cc1c(Cl)cccc1NC(=S)N1CCN(S(=O)(=O)c2cccs2)CC1 ?
MEKK3 PB1 HTS: inactive; MEKK2 mut-MEK5: inactive; Efflux pump inh: inactive; MEKK2wt PB1 HTS: inactive; ABCG2 block: inactive; ABCB1 block: inactive

How did O=C(OC(C(=O)NCc1ccccc1)c1ccccc1F)c1ccco1 (centres undefined) do in these assays?
MEKK3 PB1 HTS: inactive; MEKK2 mut-MEK5: inactive; Efflux pump inh: inactive; MEKK2wt PB1 HTS: inactive

What do the screens show for `OC1(c2cccc(C(F)(F)F)c2)CCN(CCN2CCCCC2)CC1`?
MEKK3 PB1 HTS: inactive; MEKK2 mut-MEK5: inactive; Efflux pump inh: inactive; MEKK2wt PB1 HTS: 140.0; MEKK2wt confirm: inactive; MEKK2mut-MEK5: inactive; MEKK3 confirm: inactive

How did CC(C)(C)N=C1SCC(C)(/C=N/O)S1 (centres undefined) do in these assays?
MEKK3 PB1 HTS: inactive; MEKK2 mut-MEK5: inactive; Efflux pump inh: inactive; MEKK2wt PB1 HTS: inactive; ABCG2 block: inactive; ABCB1 block: inactive

What do the screens show for `CCc1nc(N2CCN(C(=O)c3ccco3)CC2)c2oc3ccccc3c2n1`?
MEKK3 PB1 HTS: inactive; MEKK2 mut-MEK5: inactive; Efflux pump inh: inactive; MEKK2wt PB1 HTS: inactive; ABCG2 block: inactive; ABCB1 block: inactive

Results for COc1ccc(OC)c(CN2CCN(C(=O)CN3C(=O)NC4(CCCC4)C3=O)CC2)c1 ?
Efflux pump inh: inactive

How did CCN1C(=O)N(CC)C2C1N(CO)C(=O)N2CO (centres undefined) do in these assays?
MEKK3 PB1 HTS: 129.0; MEKK2 mut-MEK5: inactive; Efflux pump inh: inactive; MEKK2wt PB1 HTS: inactive; ABCG2 block: inactive; ABCB1 block: inactive; MEKK2wt confirm: inactive; MEKK2mut-MEK5: inactive; MEKK3 confirm: inactive

Results for COc1ccccc1CCn1cnc2c3cc(C)ccc3n(C)c2c1=O ?
MEKK3 PB1 HTS: 2.0[inhibitor]; MEKK2 mut-MEK5: inactive; Efflux pump inh: inactive; MEKK2wt PB1 HTS: 2.0[inhibitor]; ABCG2 block: inactive; ABCB1 block: inactive; MEKK2wt confirm: inactive; MEKK2mut-MEK5: inactive; MEKK3 confirm: inactive

Results for O=C(CCC(=O)CCN1CCCCC1)CCN1CCCCC1 ?
MEKK3 PB1 HTS: inactive; MEKK2 mut-MEK5: inactive; Efflux pump inh: inactive; MEKK2wt PB1 HTS: 175; ABCG2 block: inactive; ABCB1 block: inactive; MEKK2wt confirm: inactive; MEKK2mut-MEK5: inactive; MEKK3 confirm: inactive

How did CCC(C)NC(=O)C1CCN(c2nc(OC)nc(OC)n2)CC1 (centres undefined) do in these assays?
MEKK3 PB1 HTS: 0.0[inhibitor]; MEKK2 mut-MEK5: inactive; Efflux pump inh: inactive; MEKK2wt PB1 HTS: -1.0[inhibitor]; ABCG2 block: inactive; ABCB1 block: inactive; MEKK2wt confirm: 230.0; MEKK2mut-MEK5: 76.0; MEKK3 confirm: inactive

How did O=C(CN1CCN(c2ccccc2)CC1)Nc1ccc(Oc2ccccc2)cc1 do in these assays?
MEKK3 PB1 HTS: 2.0[inhibitor]; MEKK2 mut-MEK5: inactive; Efflux pump inh: inactive; MEKK2wt PB1 HTS: 1.0[inhibitor]; ABCG2 block: inactive; ABCB1 block: inactive; MEKK2wt confirm: inactive; MEKK2mut-MEK5: inactive; MEKK3 confirm: inactive

Results for CCN(CC)c1ccc(/C=N/NC(=O)c2nnn(-c3nonc3N)c2-c2ccc(C)cc2)cc1 ?
MEKK3 PB1 HTS: inactive; MEKK2 mut-MEK5: inactive; Efflux pump inh: inactive; MEKK2wt PB1 HTS: inactive

How did COC(=O)C(Cc1ccc(O)cc1)NC(=O)C(C)NC(=O)c1ccc(C(C)(C)C)cc1 (centres undefined) do in these assays?
MEKK3 PB1 HTS: inactive; MEKK2 mut-MEK5: inactive; Efflux pump inh: inactive; MEKK2wt PB1 HTS: inactive

What do the screens show for `C=CCn1c(=O)[nH]c2cc(C(=O)N3CC=C(c4ccccc4)CC3)ccc2c1=O`?
MEKK3 PB1 HTS: inactive; MEKK2 mut-MEK5: inactive; Efflux pump inh: inactive; MEKK2wt PB1 HTS: inactive; ABCG2 block: inactive; ABCB1 block: inactive

What do the screens show for `CC1(C)CC(=O)c2cnc(NCc3ccco3)nc2C1`?
MEKK3 PB1 HTS: inactive; MEKK2 mut-MEK5: inactive; Efflux pump inh: inactive; MEKK2wt PB1 HTS: inactive; ABCG2 block: inactive; ABCB1 block: inactive
